Results from different studies.
Protocols differ between the studies behind these lines.
Cell line: HCT-15
Read-out: cell growth or viability

COc1ccc(C(=O)/C=C/c2cccc(Cl)c2Cl)cc1S(N)(=O)=O  GI50 (SRB; 48 h): 1.3 µM
COc1cccc(Oc2ccccc2NC(=O)CNC(=O)c2cccc3ccccc23)c1  GI50 (SRB; 48 h): 0.129 µM
O=C(O)CCCc1ccccc1  IC50 (MTT; 72 h): > 50 µM
CC(C)C[C@H](NC(=O)[C@H](Cc1ccccc1)NC(=O)c1cnccn1)B(O)O  IC50 (ATP luminescence): 0.0096 µM
COc1cccc2c1C(=O)c1c(O)c3c(c(O)c1C2=O)C[C@@](O)(C(=O)CO)C[C@@H]3O[C@H]1C[C@H](N)[C@H](O)[C@H](C)O1  IC50 (MTT; 24 h): 6.6 µM
CC(C)c1cccc(C(C)C)c1-n1ccn(-c2c(C(C)C)cccc2C(C)C)c1=[Se]  IC50 (MTT; 72 h): 14.8 µM
CC(C)[C@H](N)c1nc2cc(-c3ccncc3F)sc2c(=O)[nH]1  IC50 (MTT): 0.301 µM
COc1ccc(C(=O)/C=C/c2ccc3c(c2)OCCO3)cc1S(N)(=O)=O  inhibition (SRB; 10 µM): 58%
S=C([S][Au-][P+](CCCCCC[P+]([Au-][S]C(=S)n1cccn1)(c1ccccc1)c1ccccc1)(c1ccccc1)c1ccccc1)n1cccn1  GI50: 2.88 µM
Cc1c(C)n(-c2c(C(C)C)cccc2C(C)C)c(=[Se])n1-c1c(C(C)C)cccc1C(C)C  IC50 (MTT; 72 h): 16.2 µM
Cc1cc(C)n(C(=S)[S][Au][PH](CCCCCC[PH]([Au][S]C(=S)n2nc(C)cc2C)(c2ccccc2)c2ccccc2)(c2ccccc2)c2ccccc2)n1  GI50: 1.12 µM
[Se]=c1n(C23CC4CC(CC(C4)C2)C3)ccn1C12CC3CC(CC(C3)C1)C2  IC50 (MTT; 72 h): 8.3 µM
COc1cc(Nc2nccc(-c3cnn4nc(OC)ccc34)n2)cc(C(F)(F)F)c1  IC50 (ATP luminescence): 0.36 µM
